Assays:
Type in all cases: functional
[1] = system: OVCAR-5; experiment: Growth inhibition of human OVCAR5 cells after 48 hrs by sulforhodamine B assay; conditions: OVCAR-5, 48 h
Summary of the method: (§1)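 NCI 60-human-tumor-cell-line panel, with compounds tested over a 5-log dose range. Values are taken from dose-response curves as log10 molar concentrations: GI50 is 50% net growth inhibition, TGI is total growth inhibition, and LC50 is 50% net cell death.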

[2] = system: MDA-MB-231; experiment: Growth inhibition of human MDA-MB-231 cells after 48 hrs by sulforhodamine B assay; conditions: MDA-MB-231, 48 h; summary of the method: as §1
[3] = system: OVCAR-4; experiment: Growth inhibition of human OVCAR4 cells after 48 hrs by sulforhodamine B assay; conditions: OVCAR-4, 48 h; summary of the method: as §1
[4] = system: SK-MEL-28; experiment: Growth inhibition of human SK-MEL-28 cells after 48 hrs by sulforhodamine B assay; conditions: SK-MEL-28, 48 h; summary of the method: as §1
[5] = system: SW-620; experiment: Growth inhibition of human SW620 cells after 48 hrs by sulforhodamine B assay; conditions: SW-620, 48 h
Summary of the method: (§2)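 Run in the NCI 60-human-tumour-cell-line panel, tested over a 5-log dose range. Dose–response curves gave three values per cell line, each as a log10 molar concentration: GI50 (50% inhibition of net cell growth), TGI (total inhibition of net growth) and LC50 (50% net cell death). The mean graph midpoint is the arithmetic mean over all lines, with insensitive lines entered at the highest concentration tested.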

[6] = Growth inhibition of human […] cells after 48 hrs by sulforhodamine B assay; summary of the method: as §1
[7] = system: MDA-MB-435; experiment: Growth inhibition of human MDA-MB-435 cells after 48 hrs by sulforhodamine B assay; conditions: MDA-MB-435, 48 h; summary of the method: as §1
[8] = system: SNB-19; experiment: Growth inhibition of human SNB19 cells after 48 hrs by sulforhodamine B assay; conditions: SNB-19, 48 h; summary of the method: as §2
[9] = system: UACC-62; experiment: Growth inhibition of human UACC62 cells after 48 hrs by sulforhodamine B assay; conditions: UACC-62, 48 h; summary of the method: as §2
[10] = system: NCI-H522; experiment: Growth inhibition of human NCI-H522 cells after 48 hrs by sulforhodamine B assay; conditions: NCI-H522, 48 h; summary of the method: as §1
[11] = system: LOX IMVI; experiment: Growth inhibition of human LOXIMVI cells after 48 hrs by sulforhodamine B assay; summary of the method: as §1
[12] = Growth inhibition of human Hs 578T cells after 48 hrs by sulforhodamine B assay; summary of the method: as §1
[13] = system: SF-268; experiment: Growth inhibition of human SF268 cells after 48 hrs by sulforhodamine B assay; conditions: SF-268, 48 h; summary of the method: as §1
[14] = system: SF-268; experiment: Anticancer activity against human SF268 cells assessed as cell growth at 100 uM after 48 hrs by sulforhodamine B assay; conditions: SF-268, 48 h, read-out: Activity
[15] = system: SK-MEL-5; experiment: Growth inhibition of human SK-MEL-5 cells after 48 hrs by sulforhodamine B assay; conditions: SK-MEL-5, 48 h; summary of the method: as §1
[16] = system: 786-0; experiment: Growth inhibition of human 786-0 cells after 48 hrs by sulforhodamine B assay; conditions: 786-0, 48 h; summary of the method: as §1
[17] = system: SF-295; experiment: Growth inhibition of human SF295 cells after 48 hrs by sulforhodamine B assay; conditions: SF-295, 48 h; summary of the method: as §1
[18] = system: K562; experiment: Growth inhibition of human K562 cells after 48 hrs by sulforhodamine B assay; conditions: K562, 48 h; summary of the method: as §1
[19] = system: U-251; experiment: Growth inhibition of human U251 cells after 48 hrs by sulforhodamine B assay; conditions: U-251, 48 h; summary of the method: as §2
[20] = system: OVCAR-3; experiment: Growth inhibition of human OVCAR-3 cells after 48 hrs by sulforhodamine B assay; conditions: OVCAR-3, 48 h; summary of the method: as §1
[21] = system: CAKI-1; experiment: Growth inhibition of human Caki1 cells after 48 hrs by sulforhodamine B assay; conditions: CAKI-1, 48 h; summary of the method: as §1
[22] = system: SK-MEL-2; experiment: Growth inhibition of human SK-MEL-2 cells after 48 hrs by sulforhodamine B assay; conditions: SK-MEL-2, 48 h; summary of the method: as §1
[23] = system: MCF7; experiment: Anticancer activity against human MCF7 cells assessed as cell growth at 100 uM after 48 hrs by sulforhodamine B assay; conditions: MCF7, 48 h, read-out: Activity
[24] = system: RXF 393; experiment: Growth inhibition of human RXF393 cells after 48 hrs by sulforhodamine B assay; conditions: RXF 393, 48 h; summary of the method: as §1
[25] = system: NCI-H322M; experiment: Growth inhibition of human NCI-H322M cells after 48 hrs by sulforhodamine B assay; summary of the method: as §1
[26] = system: NCI-H23; experiment: Growth inhibition of human NCI-H23 cells after 48 hrs by sulforhodamine B assay; conditions: NCI-H23, 48 h; summary of the method: as §1
[27] = system: M14; experiment: Growth inhibition of human M14 cells after 48 hrs by sulforhodamine B assay; conditions: M14, 48 h; summary of the method: as §1
[28] = system: HCT-116; experiment: Growth inhibition of human HCT116 cells after 48 hrs by sulforhodamine B assay; conditions: HCT-116, 48 h; summary of the method: as §1
[29] = system: COLO 205; experiment: Growth inhibition of human COLO205 cells after 48 hrs by sulforhodamine B assay; conditions: COLO 205, 48 h; summary of the method: as §1
[30] = system: NCI/ADR-RES; experiment: Growth inhibition of human NCI/ADR-RES cells after 48 hrs by sulforhodamine B assay; summary of the method: as §1
[31] = read-out: pLC50 (the source's name) (converted)

COc1ccc(Oc2nc3cc(N)cc(N)c3nc2-c2ccccc2)cc1
GI50 [1]: 95.5 µM
CC50 [1, 31]: > 100 µM
TGI ([1]; read-out: pTGI (converted)): > 100 µM
GI50 [2]: 20.4 µM
CC50 [2, 31]: > 100 µM
TGI ([2]; read-out: pTGI (converted)): 64.6 µM
GI50 [3]: 3.72 µM
CC50 [3, 31]: > 100 µM
TGI ([3]; read-out: pTGI (converted)): 24.5 µM
GI50 [4]: 19.5 µM
CC50 [4, 31]: > 100 µM
TGI ([4]; read-out: pTGI (converted)): 49 µM
GI50 [5]: 89.1 µM
CC50 [5, 31]: > 100 µM
TGI ([5]; read-out: pTGI (converted)): > 100 µM
GI50 [6]: 10.5 µM
LC50 [6]: > 100 µM
TGI ([6]; read-out: pTGI (converted)): 70.8 µM
GI50 [7]: 40.7 µM
CC50 [7, 31]: > 100 µM
TGI ([7]; read-out: pTGI (converted)): > 100 µM
GI50 [8]: 64.6 µM
LC50 [8]: > 100 µM
TGI ([8]; read-out: pTGI (converted)): > 100 µM
GI50 [9]: 63.1 µM
CC50 [9, 31]: > 100 µM
TGI ([9]; read-out: pTGI (converted)): > 100 µM
GI50 [10]: 31.6 µM
LC50 [10]: > 100 µM
TGI ([10]; read-out: pTGI (converted)): > 100 µM
GI50 [11]: 34.7 µM
LC50 [11]: > 100 µM
TGI ([11]; read-out: pTGI (converted)): > 100 µM
GI50 [12]: 24.5 µM
CC50 [12, 31]: > 100 µM
TGI ([12]; read-out: pTGI (converted)): > 100 µM
GI50 [13]: 20.9 µM
LC50 [13]: > 100 µM
TGI ([13]; read-out: pTGI (converted)): > 100 µM
growth at 100 µM [14]: -56%
GI50 [15]: 44.7 µM
CC50 [15, 31]: > 100 µM
TGI ([15]; read-out: pTGI (converted)): > 100 µM
GI50 [16]: 24.5 µM
CC50 [16, 31]: > 100 µM
TGI ([16]; read-out: pTGI (converted)): > 100 µM
GI50 [17]: 23.4 µM
LC50 (50% net cell kill) [17]: > 100 µM
TGI ([17]; read-out: pTGI (converted)): 52.5 µM
GI50 [18]: 26.3 µM
LC50 [18]: > 100 µM
TGI ([18]; read-out: pTGI (converted)): > 100 µM
GI50 [19]: 26.3 µM
LC50 (50% net cell kill) [19]: > 100 µM
TGI ([19]; read-out: pTGI (converted)): > 100 µM
GI50 [20]: 14.8 µM
CC50 [20, 31]: > 100 µM
TGI ([20]; read-out: pTGI (converted)): 72.4 µM
GI50 [21]: 79.4 µM
CC50 [21, 31]: > 100 µM
TGI ([21]; read-out: pTGI (converted)): > 100 µM
GI50 [22]: 25.1 µM
CC50 [22, 31]: > 100 µM
TGI ([22]; read-out: pTGI (converted)): 87.1 µM
growth at 100 µM [23]: -89%
GI50 [24]: 20 µM
CC50 [24, 31]: > 100 µM
TGI ([24]; read-out: pTGI (converted)): 74.1 µM
GI50 [25]: > 100 µM
LC50 [25]: > 100 µM
TGI ([25]; read-out: pTGI (converted)): > 100 µM
GI50 [26]: 25.1 µM
LC50 (50% net cell kill concentration) [26]: > 100 µM
TGI ([26]; read-out: pTGI (converted)): > 100 µM
GI50 [27]: > 100 µM
CC50 [27, 31]: > 100 µM
TGI ([27]; read-out: pTGI (converted)): > 100 µM
GI50 [28]: 28.8 µM
LC50 (concentration causing 50% net cell death) [28]: > 100 µM
TGI ([28]; read-out: pTGI (converted)): 75.9 µM
GI50 [29]: > 100 µM
LC50 (50% net cell kill) [29]: > 100 µM
TGI ([29]; read-out: pTGI (converted)): > 100 µM
GI50 [30]: 60.3 µM
CC50 [30, 31]: > 100 µM
TGI ([30]; read-out: pTGI (converted)): > 100 µM

Reference: ChEMBL document CHEMBL1137710, “Synthesis and in vitro antitumor activity of new quinoxaline derivatives” (2009)
